Test results: ChEMBL document CHEMBL1152882, “Optimization of novel di-substituted cyclohexylbenzamide derivatives as potent 11 beta-HSD1 inhibitors” (Bioorg Med Chem Lett, 2009)

Columns and labels:
[1] = target: T1, Nuclear receptor subfamily 1 group I member 2 (Homo sapiens, UniProt O75469); test: Activation of human PXR expressed in human HepG2 cells at 2 uM by luciferase reporter gene assay relative to rifampin; type: cell-based; conditions: hepg2, 2 µM
T1 sequence (O75469 whole entry): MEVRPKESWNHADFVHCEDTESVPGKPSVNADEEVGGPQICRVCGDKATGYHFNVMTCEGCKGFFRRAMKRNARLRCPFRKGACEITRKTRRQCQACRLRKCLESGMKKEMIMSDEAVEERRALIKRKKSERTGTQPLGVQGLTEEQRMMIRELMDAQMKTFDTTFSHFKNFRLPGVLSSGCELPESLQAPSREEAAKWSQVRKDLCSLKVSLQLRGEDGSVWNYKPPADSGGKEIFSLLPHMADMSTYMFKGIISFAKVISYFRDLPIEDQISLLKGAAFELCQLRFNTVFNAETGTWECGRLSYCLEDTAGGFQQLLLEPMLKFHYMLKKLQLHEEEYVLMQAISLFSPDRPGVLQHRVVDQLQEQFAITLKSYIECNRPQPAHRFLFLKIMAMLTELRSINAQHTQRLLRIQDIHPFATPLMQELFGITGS
Outline: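 Transactivation was measured in HepG2 cells transfected with a luciferase reporter construct driven by human PXR cDNA. Luciferase activity was read by chemiluminescence and expressed as percent of the rifampin control.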

[2] = Metabolic stability in human liver microsomes assessed as compound turnover after 30 mins; type: ADME, Microsome; conditions: read-out: Activity
[3] = Metabolic stability in rat liver microsomes assessed as compound turnover after 30 mins; type: ADME, Microsome; conditions: read-out: Activity
[4] = test system: HeLa; test: Cytotoxicity against human HeLa cells after 72 hrs by alamar blue assay
[5] = target: 11-beta-hydroxysteroid dehydrogenase 1 (Homo sapiens, UniProt P28845); test: Inhibition of FLAG-tagged full length human 11beta-HSD1 expressed in baculovirus-infected Trichoplusia ni Hi5 cells assessed as reduction of [3H]cortisone to [3H]cortisol by scintillation proximity assay in presence of NADPH; type: cell-based, BTI-TN-5B1-4
[6] = Volume of distribution at steady state in rat at 0.7 mg/kg, iv and 2 mg/kg, po; type: ADME, organism-based; conditions: in vivo, read-out: Vdss
Outline: (§1)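 Single-dose PK: intravenous dose 0.5 or 0.7 mg/kg (footnotes a, b), oral dose 2.0 mg/kg. Reported parameters are iv clearance (L/h/kg), Vdss (L/kg), oral AUC and % oral bioavailability.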

[7] = AUC in cynomolgus monkey at 2 mg/kg, po; type: ADME, organism-based, Macaca fascicularis; design: dose 2 mg/kg, route oral; conditions: plasma; outline: as §1
[8] = Clearance in rat at 0.7 mg/kg, iv and 2 mg/kg, po; type: ADME, organism-based; conditions: in vivo; outline: as §1
[9] = AUC in rat at 2 mg/kg, po; type: ADME, organism-based; design: dose 2 mg/kg, route oral; conditions: plasma; outline: as §1
[10] = Bioavailability in rat at 0.7 mg/kg, iv and 2 mg/kg, po; type: ADME, organism-based; conditions: in vivo; outline: as §1
[11] = Clearance in cynomolgus monkey at 0.5 mg/kg, iv and 2 mg/kg, po; conditions: in vivo
[12] = Volume of distribution at steady state in cynomolgus monkey at 0.5 mg/kg, iv and 2 mg/kg, po; conditions: in vivo, read-out: Vdss
[13] = Bioavailability in cynomolgus monkey at 0.5 mg/kg, iv and 2 mg/kg, po; conditions: in vivo
[14] = test system: Cynomolgus monkey; test: cells; conditions: Macaca fascicularis, Adipose tissue
[15] = Tmax in po dosed Sprague-Dawley rat; type: ADME, organism-based; conditions: in vivo
[16] = Clearance in rat at 0.5 mg/kg, iv and 2 mg/kg, po; type: ADME, organism-based; conditions: in vivo; outline: as §1
[17] = Fraction unbound in human serum by ultracentrifugation assay; type: ADME, cell-free
Outline: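 Human protein binding was measured with separation by ultracentrifugation and reported as fraction unbound.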

[18] = Clearance in cynomolgus monkey at 0.5 mg/kg, iv and 2 mg/kg, po; type: ADME, organism-based, Macaca fascicularis; conditions: in vivo; outline: as §1
[19] = Volume of distribution at steady state in rat at 0.5 mg/kg, iv and 2 mg/kg, po; type: ADME, organism-based; conditions: in vivo, read-out: Vdss; outline: as §1
[20] = test system: Rattus norvegicus; test: Inhibition of 11beta-HSD1 in epididymal fat tissue of po dosed Sprague-Dawley rat assessed as reduction in [3H]cortisol production after 2 hrs by scintillation proximity assay; conditions: Adipose tissue
[21] = target: 11-beta-hydroxysteroid dehydrogenase 1 (Rattus norvegicus, UniProt P16232); test: Inhibition of rat 11beta-HSD1
Outline: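 Biochemical assay using baculovirus-produced recombinant full-length rat 11β-HSD1 with NADPH as cofactor. Substrate is [3H]cortisone. The [3H]-cortisol formed is captured by anti-cortisol monoclonal antibody SPA beads and quantified by scintillation. IC50 is from dose-response curve fitting of at least duplicate samples.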

[22] = Bioavailability in cynomolgus monkey at 0.5 mg/kg, iv and 2 mg/kg, po; type: ADME, organism-based, Macaca fascicularis; conditions: in vivo; outline: as §1
[23] = Volume of distribution at steady state in cynomolgus monkey at 0.5 mg/kg, iv and 2 mg/kg, po; type: ADME, organism-based, Macaca fascicularis; conditions: in vivo, read-out: Vdss; outline: as §1
[24] = Bioavailability in rat at 0.5 mg/kg, iv and 2 mg/kg, po; type: ADME, organism-based; conditions: in vivo; outline: as §1

11-beta-hydroxysteroid dehydrogenase 1 (Homo sapiens, UniProt P28845), sequence (P28845 whole entry): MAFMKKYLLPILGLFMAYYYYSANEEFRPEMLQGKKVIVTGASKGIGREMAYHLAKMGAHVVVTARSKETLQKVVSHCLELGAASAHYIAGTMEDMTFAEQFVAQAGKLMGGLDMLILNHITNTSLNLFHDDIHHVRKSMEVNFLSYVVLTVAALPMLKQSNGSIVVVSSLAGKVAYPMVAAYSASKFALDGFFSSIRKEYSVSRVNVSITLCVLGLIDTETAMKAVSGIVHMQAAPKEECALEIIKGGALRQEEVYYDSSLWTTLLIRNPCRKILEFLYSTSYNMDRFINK
11-beta-hydroxysteroid dehydrogenase 1 (Rattus norvegicus, UniProt P16232), sequence (P16232 whole entry): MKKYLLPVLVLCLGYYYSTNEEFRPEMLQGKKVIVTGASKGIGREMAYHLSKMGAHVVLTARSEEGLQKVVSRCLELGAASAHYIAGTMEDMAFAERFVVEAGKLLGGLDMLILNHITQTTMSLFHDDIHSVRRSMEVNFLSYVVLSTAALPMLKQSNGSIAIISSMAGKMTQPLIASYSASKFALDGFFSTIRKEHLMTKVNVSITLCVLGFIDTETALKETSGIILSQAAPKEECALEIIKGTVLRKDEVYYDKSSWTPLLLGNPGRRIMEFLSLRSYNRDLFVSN

| SMILES | Activity [1] [%] | metabolised at 0.5 h [2] [%] | metabolised at 0.5 h [3] [%] | IC50 [4] [nM] | also measured |
| --- | --- | --- | --- | --- | --- |
| C[C@@](O)(c1ccc(C(=O)N(C2CC2)[C@H]2CC[C@](C#N)(c3ccccn3)CC2)cc1)C(F)(F)F | 7.6 | < 5 | 14 | > 10000 |  |
| C[C@@](O)(c1ccc(C(=O)N(C2CC2)[C@H]2CC[C@@](C#N)(c3ccccn3)CC2)cc1)C(F)(F)F | 6.3 | 6.9 | 95 | > 10000 |  |
| C[C@](O)(c1ccc(C(=O)N(C2CC2)[C@H]2CC[C@H](c3cccnc3)CC2)cc1)C(F)(F)F | 2.2 | < 5 |  | 2500 | IC50 [5]: 1.7 nM |
| C[C@](O)(c1ccc(C(=O)N(C2CC2)[C@H]2CC[C@@H](c3cccnc3)CC2)cc1)C(F)(F)F | 38 | 94 |  | > 10000 | IC50 [5]: 1.6 nM |
| C[C@](O)(c1ccc(C(=O)N(C2CC2)[C@H]2CC[C@](C#N)(c3ccc(C#N)cc3)CC2)cc1)C(F)(F)F | < 5 | 6.8 | < 5 | > 10000 |  |
| C[C@](O)(c1ccc(C(=O)N(C2CC2)[C@H]2CC[C@](C#N)(c3cccnc3)CC2)cc1)C(F)(F)F | < 5 | < 5 | 35 | > 10000 |  |
| C[C@](O)(c1ccc(C(=O)N(C2CC2)[C@H]2CC[C@](O)(c3ccccc3)CC2)cc1)C(F)(F)F | < 5 | < 5 | < 5 | 5100 |  |
| C[C@](O)(c1ccc(C(=O)N(C2CC2)[C@H]2CC[C@@](C)(O)CC2)cc1)C(F)(F)F | < 5 | < 5 | < 5 | > 10000 |  |
| C[C@](O)(c1ccc(C(=O)N(C2CC2)[C@H]2CC[C@@H](c3ccc(C#N)cc3)CC2)cc1)C(F)(F)F | 75 | 33 |  | > 10000 | IC50 [5]: 4.9 nM |
| C[C@](O)(c1ccc(C(=O)N(C2CC2)[C@H]2CC[C@](O)(c3cccnc3)CC2)cc1)C(F)(F)F | < 5 | < 5 | < 5 | > 10000 |  |
| C[C@](O)(c1ccc(C(=O)N(C2CC2)[C@H]2CC[C@H](c3ccccc3)CC2)cc1)C(F)(F)F | 31 | < 5 |  | > 10000 |  |
| C[C@](O)(c1ccc(C(=O)N(C2CC2)[C@H]2CC[C@](O)(CC3CC3)CC2)cc1)C(F)(F)F | 5.9 | 10 | 43 | 2800 |  |
| C[C@](O)(c1ccc(C(=O)N(C2CC2)[C@H]2CC[C@H](c3ccc(C#N)cc3)CC2)cc1)C(F)(F)F | 11 | < 5 |  | 1100 | IC50 [5]: 0.76 nM |
| CC(C)[C@]1(O)CC[C@@H](N(C(=O)c2ccc([C@](C)(O)C(F)(F)F)cc2)C2CC2)CC1 | < 3.4 | 10 | 69 | > 10000 |  |
| C[C@](O)(c1ccc(C(=O)N(C2CC2)[C@H]2CC[C@@](O)(c3ccccc3)CC2)cc1)C(F)(F)F | < 5 | 15 | > 95 | > 10000 |  |
| C[C@](O)(c1ccc(C(=O)N(C2CC2)[C@H]2CC[C@](O)(c3ccccn3)CC2)cc1)C(F)(F)F | 6.1 | < 5 | < 5 | > 10000 |  |
| C[C@](O)(c1ccc(C(=O)N(C2CC2)[C@H]2CC[C@](C#N)(c3ccccc3)CC2)cc1)C(F)(F)F | < 5 | < 5 | 6 | > 10000 |  |
| C[C@](O)(c1ccc(C(=O)N(C2CC2)[C@H]2CC[C@](C#N)(C3CC3)CC2)cc1)C(F)(F)F | < 5 | < 10 | < 10 | > 10000 | Vd [6]: 2.2 L/kg; AUC [7]: 1000 ng·h/mL; clearance [8]: 3.17 mL/min/kg; AUC [9]: 4100 ng·h/mL; bioavailability [10]: 40%; clearance [11]: 1.55 mL/min/kg; Vd [12]: 1.9 L/kg; bioavailability [13]: 5% |
| C[C@](O)(c1ccc(C(=O)N(C2CC2)[C@H]2CC[C@](O)(C3CC3)CC2)cc1)C(F)(F)F | < 5 | < 5 | 7.4 | > 10000 | IC50 [14]: 640 nM; Tmax [15]: 2 h; clearance [16]: 4 mL/min/kg; fraction unbound [17]: 0.12; clearance [18]: 1.83 mL/min/kg; AUC [7]: 4700 ng·h/mL; Vd [19]: 2.7 L/kg; ED50 [20]: 10 mg/kg; IC50 [21]: 244 nM; bioavailability [22]: 43%; AUC [9]: 8900 ng·h/mL; Vd [23]: 1.5 L/kg; bioavailability [24]: 76% |
